Experimental data: ChEMBL document CHEMBL1146132, “Synthesis and activity of small molecule GPR40 agonists” (Bioorg Med Chem Lett, 2006)

Legend:
[1] = target: T1, Free fatty acid receptor 1 (Homo sapiens, UniProt O14842); assay: Agonist potency at human GPR40 expressed in CHO cells; type: functional, cell-based
Outline: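 Ten-point dose–response in CHO cells stably expressing human GPR40. Receptor activation was read out by a Gal4/Elk1/luciferase reporter gene. Potency was taken from the curve and reported as pEC50.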

[2] = target: T1, Free fatty acid receptor 1; assay: Agonist potency at human GPR40 expressed in CHO cells relative to standard by luciferase reporter gene assay; type: functional, cell-based

T1 sequence (O14842 whole entry, the tested form may be a part): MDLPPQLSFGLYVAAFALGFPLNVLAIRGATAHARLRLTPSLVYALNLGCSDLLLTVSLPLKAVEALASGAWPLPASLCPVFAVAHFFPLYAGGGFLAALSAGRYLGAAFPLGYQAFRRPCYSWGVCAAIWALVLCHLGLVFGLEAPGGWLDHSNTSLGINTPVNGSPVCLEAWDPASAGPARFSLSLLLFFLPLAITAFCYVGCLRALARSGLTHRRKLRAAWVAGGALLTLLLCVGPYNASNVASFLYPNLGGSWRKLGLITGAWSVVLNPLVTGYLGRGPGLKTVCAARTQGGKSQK

Row | Compound | EC50 [1] [nM] | %max [2] [%]
1 | O=C(O)[C@H]1C[C@@H]1c1ccc(NCc2cccc(Oc3ccccc3)c2)cc1 (stereo in doubt; 14A) [listing 1 of 2 here] |  | 88
2 | CC(C)(Oc1ccc(NCc2cccc(Oc3ccccc3)c2)cc1)C(=O)O | > 10000 | 14
3 | O=C(O)COc1ccc(NCc2cccc(Oc3ccccc3)c2)cc1 | 2040 | 84
4 | Cc1nc(-c2ccc(C(F)(F)F)cc2)sc1CNc1ccc([C@@H]2C[C@@H]2C(=O)O)cc1 | 302 | 68
5 | CC(CC(=O)O)c1ccc(NCc2cccc(Oc3ccccc3)c2)cc1 (configuration not stated) | 126 | 83
6 | CN(C)C(=O)CCc1ccc(NCc2cccc(Oc3ccccc3)c2)cc1 | 174 | 50
7 | O=C(O)CCCc1ccc(NCc2cccc(Oc3ccccc3)c2)cc1 | 1120 | 59
8 | O=C(O)CSc1ccc(NCc2cccc(Oc3ccccc3)c2)cc1 | 324 | 84
9 | CC(Cc1ccc(NCc2cccc(Oc3ccccc3)c2)cc1)C(=O)O (configuration not stated) | 100 | 70
10 | O=C(CCc1ccc(NCc2cccc(Oc3ccccc3)c2)cc1)N1CCCC1 | 115 | 46
11 | Cc1nc(-c2ccc(C(F)(F)F)cc2)sc1CNc1ccc([C@H]2C[C@@H]2C(=O)NC2CCNC2)cc1 (some centres not stated) | 204 | 52
12 | Cc1nc(-c2ccc(C(F)(F)F)cc2)sc1CNc1ccc(CC(=O)O)cc1 | > 10000 | 18
13 | O=C(O)c1ccc(NCc2cccc(Oc3ccccc3)c2)cc1 | > 10000 | 86
14 | Cc1nc(-c2ccc(C(F)(F)F)cc2)sc1CNc1ccc([C@H]2C[C@@H]2C(=O)NC(C)C)cc1 (stereo in doubt; 22B) [listing 2 of 2 here] |  | 69
15 | O=C(O)[C@H]1C[C@@H]1c1ccc(NCc2cccc(Oc3ccccc3)c2)cc1 (stereo in doubt; 10A) [listing 1 of 2 here] |  | 72
16 | Cc1nc(-c2ccc(C(F)(F)F)cc2)sc1CNc1ccc(CCC(=O)O)cc1 | 67.6 | 108
17 | O=C(O)Cc1ccc(NCc2cccc(Oc3ccccc3)c2)cc1 | > 10000 | 36
18 | Cc1nc(-c2ccc(C(F)(F)F)cc2)sc1CNc1ccc(CCC(=O)NC(C)C)cc1 | 100 | 84
19 | Cc1nc(-c2ccc(C(F)(F)F)cc2)sc1CNc1ccc([C@H]2C[C@@H]2C(=O)O)cc1 (stereo in doubt; 10B) [listing 2 of 2 here] |  | 81
20 | Cc1nc(-c2ccc(C(F)(F)F)cc2)sc1CNc1ccc(CC(C)C(=O)O)cc1 (configuration not stated) | 355 | 100
21 | Cc1nc(-c2ccc(C(F)(F)F)cc2)sc1CNc1ccc([C@H]2C[C@@H]2C(=O)NC(C)C)cc1 (stereo in doubt; 24B) [listing 2 of 2 here] |  | 71
22 | Cc1nc(-c2ccc(C(F)(F)F)cc2)sc1CNc1ccc(CCCC(=O)O)cc1 | > 10000 | 44
23 | Cc1nc(-c2ccc(C(F)(F)F)cc2)sc1CNc1ccc(C(=O)O)cc1 | > 10000 | 10
24 | Cc1nc(-c2ccc(C(F)(F)F)cc2)sc1CNc1ccc([C@H]2C[C@@H]2C(=O)O)cc1 (stereo in doubt; 14B) [listing 2 of 2 here] |  | 89
25 | O=C(O)[C@@H]1C[C@H]1c1ccc(NCc2cccc(Oc3ccccc3)c2)cc1 | 562 | 64
26 | Cc1nc(-c2ccc(C(F)(F)F)cc2)sc1CNc1ccc(OCC(=O)O)cc1 | 288 | 100
27 | O=C(O)/C=C/c1ccc(NCc2cccc(Oc3ccccc3)c2)cc1 | 145 | 76

Continued, values first:

Row | EC50 [1] [nM] | %max [2] [%] | Compound
28 | 51.3 | 68 | NC(=O)CCc1ccc(NCc2cccc(Oc3ccccc3)c2)cc1
29 | 64.6 | 86 | O=C(O)CCc1ccc(NCc2cccc(Oc3ccccc3)c2)cc1 [GW9508]
30 | 4.47 | 80 | Cc1nc(-c2ccc(C(F)(F)F)cc2)sc1CNc1ccc([C@H]2C[C@@H]2C(N)=O)cc1
31 | 12.6 | 62 | CC(C)NC(=O)[C@H]1C[C@@H]1c1ccc(NCc2cccc(Oc3ccccc3)c2)cc1
32 | 14.1 |  | Cc1nc(-c2ccc(C(F)(F)F)cc2)sc1CNc1ccc([C@H]2C[C@@H]2C(=O)NC(C)C)cc1 (stereo in doubt; 22B) [listing 1 of 2 here]
33 | 4.9 |  | Cc1nc(-c2ccc(C(F)(F)F)cc2)sc1CNc1ccc([C@H]2C[C@@H]2C(=O)O)cc1 (stereo in doubt; 14B) [listing 1 of 2 here]
34 | 11 |  | Cc1nc(-c2ccc(C(F)(F)F)cc2)sc1CNc1ccc([C@H]2C[C@@H]2C(=O)NC(C)C)cc1 (stereo in doubt; 24B) [listing 1 of 2 here]
35 | 6.92 | 78 | Cc1nc(-c2ccc(C(F)(F)F)cc2)sc1CNc1ccc([C@H]2C[C@@H]2C(=O)NO)cc1
36 | 14.8 | 90 | O=C(NO)[C@H]1C[C@@H]1c1ccc(NCc2cccc(Oc3ccccc3)c2)cc1
37 | 9.12 | 55 | Cc1nc(-c2ccc(C(F)(F)F)cc2)sc1CNc1ccc([C@H]2C[C@@H]2C(=O)NC2CCC2)cc1
38 | 2.45 |  | Cc1nc(-c2ccc(C(F)(F)F)cc2)sc1CNc1ccc([C@H]2C[C@@H]2C(=O)O)cc1 (stereo in doubt; 10B) [listing 1 of 2 here]
39 | 12.3 |  | O=C(O)[C@H]1C[C@@H]1c1ccc(NCc2cccc(Oc3ccccc3)c2)cc1 (stereo in doubt; 14A) [listing 2 of 2 here]
40 | 13.5 |  | O=C(O)[C@H]1C[C@@H]1c1ccc(NCc2cccc(Oc3ccccc3)c2)cc1 (stereo in doubt; 10A) [listing 2 of 2 here]
41 | 36.3 | 95 | Cc1nc(-c2ccc(C(F)(F)F)cc2)sc1CNc1ccc(/C=C/C(=O)O)cc1
42 | 39.8 | 66 | CC(C)NC(=O)CCc1ccc(NCc2cccc(Oc3ccccc3)c2)cc1
43 | 12.9 | 88 | Cc1nc(-c2ccc(C(F)(F)F)cc2)sc1CNc1ccc(CCC(N)=O)cc1
44 | 53.7 | 42 | Cc1nc(-c2ccc(C(F)(F)F)cc2)sc1CNc1ccc([C@H]2C[C@@H]2C(=O)N[C@H](C)c2ccccc2)cc1
45 | 49 | 67 | CNC(=O)CCc1ccc(NCc2cccc(Oc3ccccc3)c2)cc1
46 | 66.1 | 49 | Cc1nc(-c2ccc(C(F)(F)F)cc2)sc1CNc1ccc([C@H]2C[C@@H]2C(=O)N(C)C)cc1
47 | 58.9 | 109 | Cc1nc(-c2ccc(C(F)(F)F)cc2)sc1CNc1ccc(C(C)CC(=O)O)cc1 (configuration not stated)
